Screening results (PubChem BioAssay)
Most compounds without a hit are left out; they make up all but 1.6% or so of the library.
ABCG2 inh – human ABCG2 inhibition, ABCB1 as counter-screen; Q9UNQ0; IgMXP3 cells, JC-1 efflux, flow cytometry; inhibition, % at 6.6 µM; actives 0.1% (n = 190,000);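 active means inhibition above 80%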;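 further: 0% = DMSO and 100% = nicardipine control wells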
Target sequence (Q9UNQ0 whole entry, looked up): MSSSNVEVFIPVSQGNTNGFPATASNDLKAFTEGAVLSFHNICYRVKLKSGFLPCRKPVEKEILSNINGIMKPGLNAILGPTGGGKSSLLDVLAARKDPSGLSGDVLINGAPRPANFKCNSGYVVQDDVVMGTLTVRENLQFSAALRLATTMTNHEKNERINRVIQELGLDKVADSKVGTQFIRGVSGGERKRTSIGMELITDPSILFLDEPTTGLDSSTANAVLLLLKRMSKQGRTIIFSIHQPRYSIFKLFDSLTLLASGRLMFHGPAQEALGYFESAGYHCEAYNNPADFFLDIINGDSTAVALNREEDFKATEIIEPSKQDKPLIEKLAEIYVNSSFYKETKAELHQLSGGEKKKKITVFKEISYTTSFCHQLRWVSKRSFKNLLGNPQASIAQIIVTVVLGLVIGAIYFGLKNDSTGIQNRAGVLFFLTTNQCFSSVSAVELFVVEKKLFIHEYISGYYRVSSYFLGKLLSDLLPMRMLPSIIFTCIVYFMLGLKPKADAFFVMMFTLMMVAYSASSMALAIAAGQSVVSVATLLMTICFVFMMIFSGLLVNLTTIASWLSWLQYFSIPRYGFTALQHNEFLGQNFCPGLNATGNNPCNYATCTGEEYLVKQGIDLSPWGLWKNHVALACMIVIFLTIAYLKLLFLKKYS
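Assay system – ABCG2 IgMXP3 and barcoded ABCB1 CCRF-Adr cell mix · Input – 3 million cells/mL in well · Reagent – JC-1 fluorescent substrate · Compound – single test compound dose, 6.6 µM final · Timing – 10 min exposure at 25 °C with rotation, no wash · Detection – flow cytometry of retained JC-1 fluorescence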
NCF1 inh – blocks human p47phox regulatory protein of NADPH oxidases. inhibition, % at 24.7 µM. P14598. actives 0.53% (n = 220,000). p47phox/p22phox peptide binding, fluorescence polarization, 2 h. AID 1274;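 active means inhibition above about 30%, limit read from the data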;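 further: 0% = p47phox with labelled peptide and 100% = labelled peptide alone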
Diaph act CS – activates diaphorase or chemically reduces, flagging diaphorase assay artifacts; Diaphorase/resazurin coupled assay, resorufin fluorescence, 16 min; stronger effect = higher value; 1 = vehicle wells, 0 = NADH-free wells; activation factor at 20 µM; actives 0.005% (n = 190,000); AID 1229;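 active means diaphorase activity raised at least twofold by the compound at 20 µM; inactive means activation factor below 2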
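Material: purified diaphorase enzyme from Clostridium kluyveri; Also added: 0.114 mM NADH and 0.1 mM resazurin, final amounts; Doses: single compound dose of 20 µM, 1% DMSO final; Times: 16 min enzyme reaction, ambient temperature; Detection: resorufin fluorescence, excitation 544 nm, emission 590 nm; Measure: increased resorufin signal from activators or reducing compounds.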
ABCB1 inh – human ABCB1 inhibition, ABCG2 as counter-screen; P08183; CCRF-Adr cells, JC-1 efflux, flow cytometry; inhibition, % at 6.6 µM; actives 0.067% (n = 190,000); AID 1326; in the data active means inhibition above about 40%;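 further: 0% = vehicle and 100% = reference inhibitor; higher value means more JC-1 retained so stronger ABCB1 efflux block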
Diaph inh CS – counter-screen for diaphorase-based assays: diaphorase inhibitors and chemical oxidizers. diaphorase resazurin-to-resorufin fluorescence, NADH, 16 min; bacterial (C. kluyveri) enzyme, not human. inhibition, % at 20 µM. actives 0.69% (n = 190,000). AID 1217;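 active means primary screen inhibition at 20 µM above a set limit, cut at about 50% in these data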;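 further: plate controls were DMSO with full reaction for no effect and wells lacking NADH for full effect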
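material = Clostridium kluyveri diaphorase enzyme | amount = 0.14 U/mL diaphorase, enzyme working solution | schedule = incubation 16 min, room temperature | detection = fluorescence of resorufin formed from resazurin, Ex 544/Em 590 nm | benchmarks = positive control minus NADH, DMSO neutral control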
HMGR II inh – blocks class II HMG-CoA reductase of Enterococcus faecalis; purified E. faecalis HMGR, NADPH absorbance 340 nm kinetic; inhibition, % at 10 µM; actives 0.41% (n = 190,000);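 active means inhibition above a set limit, the median over all tested compounds plus 3 SD, cut at about 9.5% in these data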;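 further: enzyme runs in reverse so mevalonate oxidation gives rising NADPH absorbance; 0% = complete reaction with DMSO and 100% = background rate lacking mevalonate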
Numbers without * were called inactive; / = no result shown; + = active, no number.

SMILES	ABCG2 inh	NCF1 inh	Diaph act CS	ABCB1 inh	Diaph inh CS	HMGR II inh
C/C(=N/Nc1ccc(C(=O)O)cc1)c1ccc(O)c(O)c1O	1	-14	0.4	0	61*	11*
CCN(CC)S(=O)(=O)c1ccc2c(c1)nc(CCC(=O)O)n2CC	1	2	0.9	0	6	5
Cn1c(=O)c2c(nc(NCc3cccnc3)n2Cc2ccc(Cl)cc2)n(C)c1=O	11	1	0.9	2	10	-9
COc1ccc(CCNC(=O)c2ccc3c(SCC(=O)O)c4c(nc3c2)CCCC4)cc1OC	-1	-6	0.3	0	68*	-1
Oc1ccc(Br)cc1C=Nc1ccc2c3c(cccc13)CC2	0	-15	0.3	0	67*	2
Cc1ccc(C(c2nnnn2Cc2ccccc2)N2CCN(Cc3ccccc3)CC2)cc1 (stereo unspecified)	3	-4	0.2	4	79*	-3
COc1cc(/C=C2\SC(=O)N(Cc3ccc(Cl)cc3)C2=O)cc([N+](=O)[O-])c1O	-4	-5	0.1	-1	87*	-4
CC(C)=CCc1c(O)ccc2c1OC(c1ccc(O)c(O)c1)CC2=O (stereo unspecified)	2	-26	0.4	0	62*	-1
CSc1nnc(C)c(=O)n1COC(=O)COc1ccc(Cl)cc1Cl	2	48*	0.8	0	16	-3
COc1ccc(S(=O)(=O)N2CCOCC2)cc1NC(=O)CSc1nnc2c(n1)[nH]c1ccccc12	/	-46	/	/	/	/
COc1ccccc1NC(=O)COc1ccc(/C=N/NC(=O)CSCc2cc(C)cc(C)c2)cc1	7	34*	0.9	1	8	-10
Cc1[nH]nc2c1C(CCc1ccccc1)C(C#N)=C(N)O2 (stereo unspecified)	3	4	0.8	1	16	27*
O=C(NC1CCCCC1)N1CCC(c2nc(-c3ccc(S(=O)(=O)N4CCCC4)cc3)no2)CC1	23	1	0.9	1	14	1
Cc1cc(=O)oc2cc(OCC(O)CN3CCc4ccccc4C3)ccc12 (stereo unspecified)	3	7	0.8	0	19	-3
COc1ccc(-c2csc(NC(=S)NC(=O)c3cccs3)n2)cc1Br	/	-16	/	/	/	/
COc1cccc2cc(C(C)=O)c(=O)oc12	1	-8	0.9	0	12	-2
Cc1ccc2c(c1)N/C(=C(\C=C(/Cl)[N+](=O)[O-])[N+](=O)[O-])N2	-2	-21	0.3	-1	75*	1
CCNC(=O)Nc1cc2nc(C)n(Cc3ccc(Br)cc3)c2nc1C	2	-6	0.8	0	19	-10
N/C(=N\OC(=O)CN1C(=O)c2ccccc2C1=O)c1ccc(Br)cc1	5	-9	1	1	0	13*
CC1CCCCN1C(=O)CSCC(=O)Nc1nc(-c2cccs2)cs1 (stereo unspecified)	7	-1	0.8	3	22	-11
COc1cc(/C=C2\SC(=Nc3ccc(O)cc3)NC2=O)cc(OC)c1O	-2	-135	0.8	-1	19	0
Oc1[nH]c(=S)sc1/C=C1\C(c2ccccc2)=Nc2ccccc21	-4	32*	0.9	-1	9	-5
Nc1c(C(=O)NCc2ccco2)sc2nc3c(cc12)C(=O)CCC3	2	-17	0.5	0	53*	-5
COc1ccccc1Oc1ccc2c(c1)C(=O)N(c1cccc3ncccc13)C2=O	4	36*	0.9	2	15	-5
CC1=C(C(=O)OC(C)C)C(c2ccc(C)o2)NC(=O)N1 (stereo unspecified)	3	5	1.1	1	-9	11*
SMILES	ABCG2 inh	NCF1 inh	Diaph act CS	ABCB1 inh	Diaph inh CS	HMGR II inh
CC(C)(C)OC(=O)N/N=C\c1ccc([N+](=O)[O-])s1	65	-14	1	0	2	2
CC(NC(=O)c1cc(=O)[nH]c2ccccc12)c1ccccc1 (stereo unspecified)	0	4	1.1	0	-12	12*
Cc1oc(-c2cccs2)[n+]([O-])c1C	2	/	0.9	0	15	-1
C#CCOCCOCCOCCNc1nc(N2CCN(C(=O)C(Cc3cc4ccccc4[nH]3)n3cc(C(N)C(C)CC)nn3)CC2)nc(N2CCN(C(=O)C(Cc3cc4ccccc4[nH]3)n3cc(C(N)C(C)CC)nn3)CC2)n1 (stereo unspecified)	1	67*	1.2	1	-22	3
NC(N)=N/N=C/c1ccc(OCc2ccccc2)cc1	3	-17	1.2	0	-16	-2
O=C(Cn1cc2c(n1)CCCC2)NCc1ccccn1	9	49*	0.9	1	10	3
CC(C)OC(=O)NC(C)(C)COC(=O)Nc1cccc(Cl)c1	2	-4	0.9	0	6	16*
CCC(C)(C)NC(=O)Cn1c(-c2ccccc2)cc(C(C)=O)c1C	1	-6	0.9	1	12	5
O=C(Nc1cccc2ccccc12)N1CCOCC1	-5	-10	0.8	-6	20	1
Clc1ccc2nc3ccccn3c2c1	6	-8	1	0	-2	-4
CCC(C)(C)C1CCc2c(sc(NC(=O)c3cccs3)c2C(N)=O)C1 (stereo unspecified)	1	-9	0.9	0	7	-1
O=C(COc1cccc([N+](=O)[O-])c1)N/N=C/c1ccco1	10	-6	0.9	0	8	9.6*
Cc1cc(=O)oc2cc(OCC(=O)OCC(=O)Nc3ccccc3Br)ccc12	/	-5	/	/	/	/
Cc1ccc(-c2noc(CSc3nnc(Cc4ccccc4)n3-c3ccc(Cl)cc3)n2)cc1	17	-19	0.7	2	26	18*
COCCOc1ccc(C(F)(F)F)cc1NC(=O)c1ccc(F)cc1	18	-23	0.9	1	5	-2
O=C(O)CSc1ncnc2sc(-c3ccccc3)cc12	0	6	1	-1	-2	-2
CCCC(=O)NC(=S)Nc1ccc(Cl)cn1	-4	-6	1	-1	-1	29*
